# Data reported in ChEMBL document CHEMBL4118181, “Investigations on small molecule inhibitors targeting the histone H3K4 tri-methyllysine binding PHD-finger of JmjC histone demethylases” (Bioorg Med Chem, 2018).
# Calls of active or inactive are those of the source. The rule behind the calls is not given here.
# Assays:
# [1] = molecular target: T1, Lysine-specific demethylase 7A (Homo sapiens) (UniProt Q6ZMT4); experiment: Inhibition of KDM7A (PHD-JmjC) (unknown origin) demethylation activity at 100 uM preincubated for 10 mins followed by H3(1-15)K9me2 peptide substrate addition by MALDI-TOF-MS analysis
# T1 sequence (whole entry): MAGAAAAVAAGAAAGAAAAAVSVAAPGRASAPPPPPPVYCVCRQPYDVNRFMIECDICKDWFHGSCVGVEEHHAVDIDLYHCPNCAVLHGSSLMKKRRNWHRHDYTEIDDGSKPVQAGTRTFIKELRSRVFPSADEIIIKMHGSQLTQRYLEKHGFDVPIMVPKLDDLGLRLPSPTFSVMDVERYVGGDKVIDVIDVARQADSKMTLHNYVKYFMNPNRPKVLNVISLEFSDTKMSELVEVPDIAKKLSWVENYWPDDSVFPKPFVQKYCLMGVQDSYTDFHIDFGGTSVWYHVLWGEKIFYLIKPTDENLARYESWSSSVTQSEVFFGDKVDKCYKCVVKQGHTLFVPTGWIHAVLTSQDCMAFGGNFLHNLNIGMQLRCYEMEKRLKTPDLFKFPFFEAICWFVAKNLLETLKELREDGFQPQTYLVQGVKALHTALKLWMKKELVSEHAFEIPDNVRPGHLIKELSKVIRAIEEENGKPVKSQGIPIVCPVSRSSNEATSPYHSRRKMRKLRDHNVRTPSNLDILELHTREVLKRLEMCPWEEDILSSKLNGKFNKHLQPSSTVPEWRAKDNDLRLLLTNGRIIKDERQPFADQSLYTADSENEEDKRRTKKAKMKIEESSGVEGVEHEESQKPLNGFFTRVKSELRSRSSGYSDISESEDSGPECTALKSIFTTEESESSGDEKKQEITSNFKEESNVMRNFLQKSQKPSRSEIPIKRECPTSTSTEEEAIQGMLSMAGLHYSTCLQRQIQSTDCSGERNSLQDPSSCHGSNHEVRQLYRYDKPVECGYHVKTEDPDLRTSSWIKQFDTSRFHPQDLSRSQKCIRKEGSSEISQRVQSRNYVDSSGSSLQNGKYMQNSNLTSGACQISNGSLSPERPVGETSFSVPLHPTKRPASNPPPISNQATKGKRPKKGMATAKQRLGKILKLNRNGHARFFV
# [2] = molecular target: Histone lysine demethylase PHF8 (Homo sapiens) (UniProt Q9UPP1); experiment: Displacement of C-terminally biotinylated-H3K4me3 (1 to 21 residues) peptide from KDM7B (PHD-JmjC) (unknown origin) at 100 uM preincubated for 15 mins followed by peptide addition measured after 1 hr by luminescence-based AlphaScreen assay
# Histone lysine demethylase PHF8 (Homo sapiens), sequence (Q9UPP1 whole entry, the tested form may be a part): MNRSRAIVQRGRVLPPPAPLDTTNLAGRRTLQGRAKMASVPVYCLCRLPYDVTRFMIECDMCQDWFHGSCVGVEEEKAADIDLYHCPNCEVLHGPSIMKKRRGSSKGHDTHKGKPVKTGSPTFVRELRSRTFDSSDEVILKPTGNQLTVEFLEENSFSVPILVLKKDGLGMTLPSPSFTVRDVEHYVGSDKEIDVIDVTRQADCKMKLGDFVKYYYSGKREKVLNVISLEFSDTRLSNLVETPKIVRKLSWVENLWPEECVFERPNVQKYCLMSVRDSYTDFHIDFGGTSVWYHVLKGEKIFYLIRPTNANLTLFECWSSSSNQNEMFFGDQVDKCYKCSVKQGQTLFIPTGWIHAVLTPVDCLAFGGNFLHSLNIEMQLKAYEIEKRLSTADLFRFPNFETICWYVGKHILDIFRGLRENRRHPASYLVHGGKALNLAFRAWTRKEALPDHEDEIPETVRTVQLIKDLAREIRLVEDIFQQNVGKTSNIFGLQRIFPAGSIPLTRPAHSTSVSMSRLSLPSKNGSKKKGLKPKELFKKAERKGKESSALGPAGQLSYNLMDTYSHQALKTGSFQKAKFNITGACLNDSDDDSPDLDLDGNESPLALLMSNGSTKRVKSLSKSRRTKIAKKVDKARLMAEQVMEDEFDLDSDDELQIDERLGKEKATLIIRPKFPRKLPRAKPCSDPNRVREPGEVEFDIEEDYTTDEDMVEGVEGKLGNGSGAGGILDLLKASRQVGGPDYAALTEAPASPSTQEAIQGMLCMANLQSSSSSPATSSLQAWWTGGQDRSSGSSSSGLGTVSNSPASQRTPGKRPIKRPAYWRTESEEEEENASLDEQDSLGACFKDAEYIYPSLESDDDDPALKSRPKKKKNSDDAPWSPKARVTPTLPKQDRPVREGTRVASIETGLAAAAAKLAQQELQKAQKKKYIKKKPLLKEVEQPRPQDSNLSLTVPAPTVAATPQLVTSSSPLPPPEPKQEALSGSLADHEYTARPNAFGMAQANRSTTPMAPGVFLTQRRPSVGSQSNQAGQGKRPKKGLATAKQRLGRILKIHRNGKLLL
# [3] = molecular target: T1, Lysine-specific demethylase 7A (Homo sapiens); experiment: Displacement of C-terminally biotinylated-H3K4me3 (1 to 21 residues) peptide from KDM7A (PHD-JmjC) (unknown origin) at 100 uM preincubated for 15 mins followed by peptide addition measured after 1 hr by luminescence-based AlphaScreen assay
# [4] = molecular target: Lysine-specific demethylase 5A (Homo sapiens) (UniProt P29375); experiment: Mixed type inhibition of KDM5A (L88 to G353 residues) ARID/PHD1/2/3 deletion mutant (unknown origin) demethylation activity using H3(1-21)K4me3 peptide as substrate measured every 30 seconds over 25 mins by formaldehyde dehydrogenase coupled activity assay based Lineweaver-Burk plot analysis
# Lysine-specific demethylase 5A (Homo sapiens), sequence (P29375 whole entry, the tested form may be a part): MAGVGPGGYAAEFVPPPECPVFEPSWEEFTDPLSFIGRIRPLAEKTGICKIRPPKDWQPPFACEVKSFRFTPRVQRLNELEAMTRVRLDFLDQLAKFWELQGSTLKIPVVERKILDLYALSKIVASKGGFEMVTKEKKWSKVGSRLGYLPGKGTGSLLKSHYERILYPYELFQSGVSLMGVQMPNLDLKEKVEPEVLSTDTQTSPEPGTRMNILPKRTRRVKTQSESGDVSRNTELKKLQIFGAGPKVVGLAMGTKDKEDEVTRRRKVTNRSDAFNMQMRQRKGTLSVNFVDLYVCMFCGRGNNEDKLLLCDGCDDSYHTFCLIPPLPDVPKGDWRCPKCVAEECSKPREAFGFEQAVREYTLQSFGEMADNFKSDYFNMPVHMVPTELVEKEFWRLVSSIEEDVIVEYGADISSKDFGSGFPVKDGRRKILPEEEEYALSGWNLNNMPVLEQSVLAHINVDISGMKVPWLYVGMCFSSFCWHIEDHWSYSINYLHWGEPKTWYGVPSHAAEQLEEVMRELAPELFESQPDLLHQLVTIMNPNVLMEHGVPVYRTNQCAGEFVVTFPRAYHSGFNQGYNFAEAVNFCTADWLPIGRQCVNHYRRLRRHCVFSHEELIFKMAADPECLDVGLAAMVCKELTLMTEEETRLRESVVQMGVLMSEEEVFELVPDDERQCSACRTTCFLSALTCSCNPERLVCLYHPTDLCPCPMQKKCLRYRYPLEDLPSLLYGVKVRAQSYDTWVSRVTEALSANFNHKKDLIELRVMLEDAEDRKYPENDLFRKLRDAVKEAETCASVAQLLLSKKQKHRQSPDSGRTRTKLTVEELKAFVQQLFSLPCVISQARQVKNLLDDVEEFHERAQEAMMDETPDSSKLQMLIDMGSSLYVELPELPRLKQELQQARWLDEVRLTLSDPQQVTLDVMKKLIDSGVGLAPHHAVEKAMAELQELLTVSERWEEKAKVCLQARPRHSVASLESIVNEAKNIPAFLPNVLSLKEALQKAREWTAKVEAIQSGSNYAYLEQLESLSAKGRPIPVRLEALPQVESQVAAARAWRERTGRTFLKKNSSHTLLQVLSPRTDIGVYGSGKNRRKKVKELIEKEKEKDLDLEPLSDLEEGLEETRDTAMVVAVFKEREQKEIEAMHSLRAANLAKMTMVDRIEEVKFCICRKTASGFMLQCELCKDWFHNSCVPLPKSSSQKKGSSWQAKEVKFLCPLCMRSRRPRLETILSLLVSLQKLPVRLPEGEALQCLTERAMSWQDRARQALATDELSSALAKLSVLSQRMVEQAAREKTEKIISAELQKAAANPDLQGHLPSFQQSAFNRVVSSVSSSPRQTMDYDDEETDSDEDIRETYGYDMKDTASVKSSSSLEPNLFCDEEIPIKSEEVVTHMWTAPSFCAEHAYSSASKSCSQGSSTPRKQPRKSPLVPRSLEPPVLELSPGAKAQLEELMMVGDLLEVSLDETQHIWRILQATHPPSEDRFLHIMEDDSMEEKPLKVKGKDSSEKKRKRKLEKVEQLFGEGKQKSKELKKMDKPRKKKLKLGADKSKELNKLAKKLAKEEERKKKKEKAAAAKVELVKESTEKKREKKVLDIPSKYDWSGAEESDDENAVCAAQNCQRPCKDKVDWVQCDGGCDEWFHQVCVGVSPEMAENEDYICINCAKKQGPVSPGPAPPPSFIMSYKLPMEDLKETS
# How it was run: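 FDH enzyme-coupled fluorescence assay of KDM5A_c2 demethylation, with formaldehyde production as the read-out. Kinetic analysis is made against the H3K4me3 substrate, and α and Ki are derived to assign the inhibition mode.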
# [5] = molecular target: Lysine-specific demethylase 5A (Homo sapiens) (UniProt P29375); experiment: Substrate activity at KDM5A (L88 to G353 residues) ARID/PHD1/2/3 deletion mutant (unknown origin) demethylation activity assessed as formaldehyde production measured every 30 seconds over 25 mins in absence of H3K4me3
inhibition [1],inhibition [2],inhibition [3],inhibition [4],Activity [5],SMILES
100%,–,–,–,–,Cc1oc2ccccc2c1C(=O)c1ccc(OCCC[N+](C)(C)C)cc1
100%,inactive,–,–,–,CCCCc1oc2ccccc2c1C(=O)c1ccc(OCCCN(C)C)cc1
17%,inactive,inactive,–,–,CCCCc1oc2ccccc2c1C(=O)c1cc(I)c(OCC[N+](C)(C)C)c(I)c1
100%,inactive,–,–,–,CCCCc1oc2ccccc2c1C(=O)c1cc(I)c(OCCC[N+](C)(C)C)c(I)c1
100%,–,–,Active,inactive,CCCCc1oc2ccccc2c1C(=O)c1ccc(OCCC[N+](C)(C)C)cc1
